Laboratory results as given in article PMC3375358 (Journal of Medicinal Chemistry, 2012).

How the values were obtained:
[1] = test system: CREB-mediated gene transcription; experiment: CREB reporter assay in HEK 293T cells; assay type: cell-based
Method in brief: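 Inhibition of CREB-dependent reporter transcription by test compounds was measured in HEK 293T cells, with a top concentration of 50 μM. IC50 values are given as mean ± SD from at least two independent experiments. Where IC50 was not reached at the highest concentration, the value is recorded as >50.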

[2] = target: KIX-KID interaction (Homo sapiens, UniProt Q92793); experiment: in vitro renilla luciferase complementation assay for KIX-KID interaction; assay type: biochemical
KIX-KID interaction, sequence (Q92793 587-666 limits assumed): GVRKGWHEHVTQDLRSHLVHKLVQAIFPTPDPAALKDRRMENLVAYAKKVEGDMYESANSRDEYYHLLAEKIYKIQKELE
Method in brief: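 KIX-KID binding was measured in vitro by renilla luciferase complementation, with test compounds up to 50 μM. IC50 values are given as mean ± SD from at least two independent experiments. The value is listed as >50 if IC50 was not reached at the top concentration.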

| Structure (SMILES) | activity in cell-based CREB reporter assay (in words) [1] | activity in inhibiting KIX-KID interaction (in words) [2] |
| --- | --- | --- |
| O=c1oc2cc3ccccc3cc2c(=O)n1-c1ccc(Cl)cc1 [Compound 2, 3-(4-Chlorophenyl)-2H-naphtho[2,3-e][1,3]oxazine-2,4-(3H)-dione] | low or no inhibitory activity | neither of these compounds showed any activity |
| O=c1[nH]c2cc3ccccc3cc2c(=O)n1-c1ccc(Cl)cc1 [Compound 3, 3-(4-Chlorophenyl)-benzo[g]quinazoline-2,4-(1H,3H)-dione] | low or no inhibitory activity | neither of these compounds showed any activity |
| Clc1ccc(Nc2noc3cc4ccccc4cc23)cc1 [Compound 4, N-(4-Chlorophenyl)-naphtho[2,3-d]isoxazol-3-amine] | very weak activity | inactive |
| Cn1nc(Nc2ccc(Cl)cc2)c2cc3ccccc3cc21 [Compound 6, N-(4-Chlorophenyl)-1-methyl-1H-benzo[f]indazol-3-amine] | inactive |  |
